Active and inactive are the calls of the source. No cut-off for these calls is given here.
Experiments:
[1] = molecular target: T1, Mineralocorticoid receptor (Homo sapiens, UniProt P08235); assay: Displacement of [3H]methyltrienolone from human mineralocorticoid receptor expressed in HEK293 cells; format: cell-based
T1 sequence (P08235 whole entry): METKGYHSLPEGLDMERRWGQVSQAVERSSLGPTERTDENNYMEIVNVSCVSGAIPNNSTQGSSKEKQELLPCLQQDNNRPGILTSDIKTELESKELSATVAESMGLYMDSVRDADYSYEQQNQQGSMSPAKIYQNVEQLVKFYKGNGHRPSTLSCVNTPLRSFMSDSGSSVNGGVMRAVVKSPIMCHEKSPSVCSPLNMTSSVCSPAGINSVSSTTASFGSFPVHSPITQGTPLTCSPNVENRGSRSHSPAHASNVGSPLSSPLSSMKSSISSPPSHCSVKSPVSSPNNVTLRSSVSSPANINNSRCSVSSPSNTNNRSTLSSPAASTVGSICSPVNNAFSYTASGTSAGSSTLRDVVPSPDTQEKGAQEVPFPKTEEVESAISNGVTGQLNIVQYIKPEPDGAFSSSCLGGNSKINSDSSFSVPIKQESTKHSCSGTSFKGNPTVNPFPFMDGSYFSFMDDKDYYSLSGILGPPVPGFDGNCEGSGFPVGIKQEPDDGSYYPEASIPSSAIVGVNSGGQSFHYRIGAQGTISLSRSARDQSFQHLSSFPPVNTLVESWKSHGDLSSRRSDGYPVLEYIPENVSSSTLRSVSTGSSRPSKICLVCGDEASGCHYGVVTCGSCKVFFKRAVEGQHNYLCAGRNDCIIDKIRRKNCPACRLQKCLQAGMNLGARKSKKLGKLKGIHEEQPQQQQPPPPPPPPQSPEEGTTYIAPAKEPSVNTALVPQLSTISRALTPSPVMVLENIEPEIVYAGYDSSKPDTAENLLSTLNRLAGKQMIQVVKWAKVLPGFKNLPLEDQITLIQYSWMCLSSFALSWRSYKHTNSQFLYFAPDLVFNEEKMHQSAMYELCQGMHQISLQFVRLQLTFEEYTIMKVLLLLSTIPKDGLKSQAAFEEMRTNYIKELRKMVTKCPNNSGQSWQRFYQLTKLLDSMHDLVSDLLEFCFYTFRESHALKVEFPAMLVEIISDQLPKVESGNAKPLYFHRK
In short: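 Competitive binding to recombinant full-length human receptors against tritium-labelled standards. Values are geometric means of at least duplicate determinations.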

[2] = molecular target: T1, Mineralocorticoid receptor; assay: Antagonist activity at human mineralocorticoid receptor expressed in HEK293 cells assessed as inhibition of […]-induced transcriptional activity by GRE-driven luciferase reporter gene assay; format: functional, cell-based
In short: (§1)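 Transcription assay in HEK293 cells cotransfected with full-length human receptor. Values are geometric means of at least duplicate determinations.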

[3] = molecular target: T2, Mineralocorticoid receptor (Homo sapiens) (UniProt P08235); assay: Antagonist activity at human mineralocorticoid receptor expressed in HEK293 cells assessed as inhibition of […]-induced transcriptional activity by GRE-driven luciferase reporter gene assay relative to untreated control; format: functional, cell-based; parameters: concentration or dose not given beside the values; conditions: concentration not given here; in short: as §1
T2 sequence (whole entry): T1 sequence (P08235 whole entry)

[4] = system: Rattus norvegicus; assay: Antagonist activity at progesterone receptor in orally dosed ovariectomized Sprague-Dawley rat assessed as reversal of R5020-induced down-regulation of estradiol-induced increase in complement 3 mRNA expression by C3 rat uterine assay; format: functional; conditions: po
In short: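 Ovariectomized rats dosed orally (mg/kg dose response). Estrogen (E2, 0.05 mg/kg) induces complement C3 mRNA in uterus. Progestin R5020 (0.1 mg/kg) down-regulates it. Read-out is reversal of the R5020 effect, expressed as fold over asoprisnil (5 mg/kg). ED50 derived from the dose response.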

[5] = system: Oryctolagus cuniculus; assay: Antagonist activity at progesterone receptor in estrogen-primed immature New Zealand White rabbit assessed as inhibition of progesterone-induced endometrial transformation at 1 mg/kg, sc by McPhail assay; format: functional, organism-based; parameters: dose 1 mg/kg
In short: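 Immature rabbits primed with estrogen, given progesterone 1 mg/kg with test compound at various sc doses. Endometrial transformation scored by McPhail Index.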

[6] = system: Oryctolagus cuniculus; assay: Agonist activity at progesterone receptor in estrogen-primed immature New Zealand White rabbit assessed as stimulation of progesterone-induced endometrial transformation at 30 mg/kg, sc by McPhail assay; format: functional, organism-based; parameters: dose 30 mg/kg
In short: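 Immature rabbits primed with estrogen, dosed sc without progesterone. Endometrial transformation scored by McPhail Index.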

[7] = Oral bioavailability in rat; format: ADME, organism-based; conditions: in vivo
In short: (§2)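 Compound given to rats as an oral suspension. Bioavailability, tmax, elimination half-life, volume of distribution and clearance determined.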

[8] = Tmax in rat; format: ADME, organism-based; conditions: in vivo; in short: as §2
[9] = Elimination half life in rat; format: ADME, organism-based; conditions: in vivo; in short: as §2
[10] = Volume of distribution in rat; format: ADME, organism-based; conditions: in vivo; in short: as §2
[11] = Clearance in rat; format: ADME, organism-based; conditions: in vivo; in short: as §2

| Ki [1] [nM] | IC50 [2] [µM] | inhibition [3] [%] | SMILES | also measured |
| --- | --- | --- | --- | --- |
| 1390 | 2.42 | 35.8 | COc1cc(-c2cn(C(C)C)c3cc(NS(C)(=O)=O)ccc23)ccc1C#N |  |
| 86.8 | > 10 | 40.8 | COc1ccc(C(c2ccccc2)c2c[nH]c3ccccc23)cc1 (stereo not drawn) |  |
| > 4170 | > 10 | -2.2 | Cn1cc(-c2ccc(C#N)cc2)c2ccc(NS(C)(=O)=O)cc21 |  |
| 0.64 | 0.0641 | 76.3 | CC(c1ccc(F)cc1)(c1c[nH]c2c(NS(C)(=O)=O)cccc12)C1CC1 (stereo not drawn) |  |
| 1440 | > 10 | 39.2 | CC[C@@H](C)n1cc(-c2ccc(C#N)cc2)c2ccc(NS(C)(=O)=O)cc21 |  |
| 849 | 8.15 | 50.2 | CC(C)n1cc(-c2ccc(C#N)c(F)c2)c2ccc(NS(C)(=O)=O)cc21 | ED50 [4]: 0.33 mg/kg; Activity [5]: Active; Activity [6]: Active; bioavailability [7]: 31.4%; Tmax [8]: 4 h; half-life [9]: 1190 min; Vd [10]: 2.3 L/kg; clearance [11]: 2.5 mL/min/kg |
| 1770 | > 10 | 23.8 | CCn1cc(-c2ccc(C#N)cc2)c2ccc(NS(C)(=O)=O)cc21 |  |
| 126 | > 10 | 56 | Cc1cc(-c2cn(C(C)C)c3cc(NS(C)(=O)=O)ccc23)ccc1C#N |  |
| 1490 | > 10 | 36.6 | CC(C)n1cc(-c2ccc(C#N)cc2)c2ccc(NS(C)(=O)=O)cc21 |  |
| 1000 | 9.8 | 43.4 | CC[C@H](C)n1cc(-c2ccc(C#N)cc2)c2ccc(NS(C)(=O)=O)cc21 |  |

From ChEMBL document CHEMBL1671834, “Novel 3-aryl indoles as progesterone receptor antagonists for uterine fibroids” (ACS Med Chem Lett, 2011)
